Bioassay records deposited in PubChem BioAssay by The Scripps Research Institute Molecular Screening Center.
GPR7 antag: antagonists of human GPR7 (neuropeptides B/W receptor 1); GPR7-expressing cells, fluorescence antagonist assay; 290,000 compounds, 1.1% hits; inhibition, % at 4.4 µM; in the data active = inhibition above about 16%, passing the limit was not always enough;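 note: cells stimulated with the agonist NPW; 0% = agonist with vehicle and 100% = vehicle without agonist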
OX1R antag-1: blocks the human orexin 1 receptor | inhibition, % at 5 µM | 330,000 compounds, 0.43% hits | O43613 | CHO/OX1R cells, Fluo-8 calcium fluorescence, orexin A;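 active = inhibition above its plate's threshold, mean inhibition of all tested compounds on the plate plus 3 SD, cut at about 37% in these data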;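 note: 0% = orexin A challenge wells and 100% = SB-334867-A antagonist wells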
Target sequence (O43613 whole entry, looked up): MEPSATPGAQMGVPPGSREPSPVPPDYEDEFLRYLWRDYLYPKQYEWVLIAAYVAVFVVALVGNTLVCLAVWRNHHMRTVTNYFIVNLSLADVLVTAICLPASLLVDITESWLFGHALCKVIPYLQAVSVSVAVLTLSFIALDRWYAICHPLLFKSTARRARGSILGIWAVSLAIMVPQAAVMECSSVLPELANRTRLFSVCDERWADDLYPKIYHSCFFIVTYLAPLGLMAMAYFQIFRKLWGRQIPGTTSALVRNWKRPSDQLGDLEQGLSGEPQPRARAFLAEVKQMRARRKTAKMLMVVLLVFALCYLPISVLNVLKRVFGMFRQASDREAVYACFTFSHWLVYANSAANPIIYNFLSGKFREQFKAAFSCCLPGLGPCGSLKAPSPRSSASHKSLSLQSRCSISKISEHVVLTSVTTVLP
TAAR1 agonist: human TAAR1 agonism; 360,000 compounds, 0.99% hits; Q96RJ0; CHO RD-HGA16 TAAR1, Fluo-8 calcium fluorescence; vehicle wells 0%, saturating PEA agonist 100%; activation, % at 3 µM;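 active = activation above the mean activation of all test compounds in the run plus 3 SD, cut at about 38% in these data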
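Test system: RD-HGA16 (CHO) cells co-expressing Gα16 and hTAAR1 | Doses: Single dose, 3 µM | Schedule: 17-24 h seeding, 75 min 37 °C dye, 30 min RT | Evaluation: % activation from peak over basal fluorescence ratio, DMSO-to-PEA scaled | Technique: Kinetic Fluo-8 calcium fluorescence | Benchmarks: Low control DMSO, high control PEA (EC100)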
OX1R antag-2: blocks the human orexin 1 receptor. 330,000 compounds, 1.8% hits. O43613. AID 485270. inhibition, % at 6.6 µM. OX1R-expressing cells, FRET antagonist read-out; in the data active = inhibition mostly above about 38%, no sharp cut-off; inactive = mostly below about 40%;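 note: 0% = agonist challenge alone and 100% = reference antagonist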
TAAR1 antag: human TAAR1 antagonism; Q96RJ0; CHO RD-HGA16 TAAR1, Fluo-8 calcium fluorescence, antagonist; inhibition, % at 3 µM; 360,000 compounds, 1.5% hits; AID 624466;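 active = inhibition above a per-plate cutoff, the mean inhibition of test compounds on that plate plus 3 SD, cut at about 49% in these data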;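 note: 0% = DMSO plus EC80 beta-PEA response and 100% = DMSO alone without agonist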
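Test system – hTAAR1-expressing CHO RD-HGA16 cells, Gα16-coupled · Reagent – β-PEA at EC80 concentration, post-compound challenge · Compound dosing – 3 µM, single point · Timing – 140 s kinetic read after compound, 140 s after agonist · Detection – Fluo-8 intracellular calcium dye fluorescence, real-time kinetic reads · Control set – DMSO and EC80 PEA controls · Repeats – n of 1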
CHO parental Ca: signal in parental CHO cells, OX1R antagonist counter-screen; parental CHO-K1, ATP-induced calcium, Fluo-8 fluorescence; inhibition, % at 5.6 µM; 330,000 compounds, 0.63% hits;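 active = inhibition above that plate's mean sample inhibition plus 3 SD, cut at about 26% in these data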;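 note: 0% = ATP-challenged DMSO wells and 100% = DMSO wells without ATP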
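Assay system: parental CHO cells; Read-out basis: percent inhibition of ATP-evoked calcium rise, normalized to controls; Benchmarks: ATP and no-ATP DMSO wells; Compound dosing: single nominal dose of 5.6 µM per compound; Signal: Fluo-8 calcium dye fluorescence; Also added: ATP as calcium-mobilizing challenge; Repeats: singlicate.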
* hit, by the source's call; nt = no result given. Hits are enriched below; roughly 4.6% of the tested compounds scored in any of these assays.

SMILES	GPR7 antag	OX1R antag-1	TAAR1 agonist	OX1R antag-2	TAAR1 antag	CHO parental Ca
Cc1oc2c(c1C(=O)NCc1cccnc1)C(=O)c1ccccc1C2=O	-17	-32	nt	46*	nt	-8
COc1ccccc1C(=O)N1CCN(Cc2cccnc2)CC1	8	-8	4	5	-5	4
O=C(COC(=O)c1cc([N+](=O)[O-])ccc1N1CCOCC1)NC1CCCCC1	nt	-28	2	53*	-20	-20
Cc1ccccc1OCCCCn1cnc2ccccc21	16	0	10	13	7	50*
COc1ccc(S(=O)(=O)N(C)C[C@H]2Oc3c(NC(=O)Nc4ccccc4)cccc3C(=O)N([C@H](C)CO)C[C@@H]2C)cc1	nt	nt	12	nt	57*	nt
CCN1CCN(C(=O)c2cc(COc3ccc4ncccc4c3)on2)CC1	-3	10	5	47	8	20
CCOC(=O)COc1ccc(S(=O)(=O)NC2CC2)cc1	-8	0	1	5	-10	-7
CN(C[C@H](Cc1ccccc1)N(C[C@@H](Cc1cccc2ccccc12)N(CCc1ccccc1)N=O)N=O)N=O	-14	-10	41*	37	7	-17
Cc1cc(C(C)(C)C)oc1C(=O)N(CC(=O)NC1CCCC1)c1ccc(F)cc1	16	0	35	54*	15	-9
CCCc1[nH]nc2c1C(c1cccnc1)C(C#N)=C(N)O2 (stereo unspecified)	-4	-6	1	10	-6	-5
CC1(C)CC[C@]2(C(=O)O[C@@H]3OC(CO)[C@@H](O)[C@H](O)[C@H]3O)CC[C@]3(C)C(=CCC4[C@@]5(C)CC[C@H](O[C@@H]6OC(C(=O)O)[C@@H](O)[C@H](O)[C@H]6O)C(C)(C)C5CC[C@]43C)[C@@H]2C1 (stereo partly specified)	nt	88*	17	12	27	100*
O=C(NC(=S)N1CCCCC1)c1cccs1	-2	3	1	16	-9	-13
Cc1ccc(S(=O)(=O)NNC(=O)Nc2ccc(C)c(C)c2)c(C)c1	-8	-27	-1	8	-13	-23
Cc1csc(NC(=O)C2CCCO2)n1 (stereo unspecified)	14*	-11	5	7	-17	2
C=CCn1c(O)c(N=Nc2ccccc2O)c2ccccc21	nt	77*	6	6	5	67*
CC(=O)c1ccc(-n2c(CCC(=O)O)ccc2-c2ccc(Cl)cc2)cc1	-26	3	5	10	-18	-4
CCCSc1nnc2[nH]c(=O)cc(N)n12	5	-16	2	-3	-5	6
COC(=O)c1ccc(C2N=C(c3cccs3)CC(c3ccccc3O)N2)cc1 (stereo unspecified)	-2	4	9	72*	-13	42*
COc1ccc(CCNC(=O)CSc2ccc3ccccc3c2)cc1OC	-7	-3	0	64*	6	-25
CCC(=O)N1CC2(CC(c3cccc([N+](=O)[O-])c3)=NO2)C[C@H]1C(=O)NCC(N)=O (stereo partly specified)	1	0	10	66*	-5	-5
COc1ccc(NC(=S)Nc2cccc([N+](=O)[O-])c2)cc1	3	-2	8	8	16	-2
N#C/C(=C\c1ccc(Sc2ccccc2)o1)c1nc2ccccc2[nH]1	-6	-11	11	53	45	0
CN(C)S(=O)(=O)c1cccc(COC(=O)c2cccnc2Cl)c1	6	17	8	38	-8	10
COc1cccc(C(=O)Nc2ccc(NC(C)=O)cc2)c1	-3	4	3	3	4	-2
Cc1ccc(Cl)cc1N1CCN(C(=O)c2ccc(NS(=O)(=O)c3c(C)noc3C)cc2)CC1	5	26	1	41	27	44*
COc1ccc(N2CCN(C(=O)CSc3ccc(C)cc3)CC2)cc1	1	-11	4	14	5	-2
COc1ccccc1NS(=O)(=O)c1ccc2oc(SCC(C)=O)nc2c1	-6	-9	6	14	-3	3
Cc1ccccc1N1CC(C(=O)Nc2nnc(SCCN3CCOCC3)s2)CC1=O (stereo unspecified)	1	-21	-1	12	15	-11
